The values below come from ChEMBL document CHEMBL4041468, “Effects of Koumine on Adjuvant- and Collagen-Induced Arthritis in Rats” (J Nat Prod, 2016).

Each structure is given as a SMILES string. Active and inactive are the calls of the source.

The test system of data set [1] is Rattus norvegicus. In words: Antiarthritic activity in Lewis rat Freund's adjuvant-induced arthritis model assessed as reduction in arthritis index score at 0.6 mg/kg, ig administered through gavage pretreated for 1 hr followed by adjuvant challenge and subsequent treatment for 9 days measured alternate days up to 24 days post dose. It is filed as functional, organism-based. Put shortly:
(§1)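 Female Lewis rats (8 weeks old) given a single intradermal injection of 0.1 mL CFA (heat-killed M. tuberculosis in paraffin oil) into the right hind paw. Gavage dosing in sterile saline 1 h before induction and daily for 9 d. Arthritis index scored (the paper reports the 18 d reading). n = 10 per group; Kruskal−Wallis with Dunn's test.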

Data set [2] relates to Rattus norvegicus. In words: Antiarthritic activity in Wistar rat type-2 collagen-induced arthritis model assessed as reduction in serum anti-type-2 collagen IgG level at 0.6 mg/kg, ig via gavage administered 10 consecutive days starting from day 20 post type-2 collagen injection by ELISA method. It is filed as functional, organism-based. The procedure, abridged:
(§2)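 CIA Wistar rats (chicken CII in BCG/IFA emulsion, intradermal twice 7 d apart) gavaged daily for 10 d from day 20. Serum collected after treatment; anti-CII IgG quantified with a rat anti-CII antibody ELISA kit. n = 10 per group; one-way ANOVA with Student−Newman−Keuls.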

Data set [3] has as its system Rattus norvegicus. In words: Antiarthritic activity in Wistar rat type-2 collagen-induced arthritis model assessed as reduction in serum TNF-alpha level at 15 mg/kg, ig via gavage administered 10 consecutive days starting from day 20 post type-2 collagen injection by ELISA method. It is filed as functional, organism-based. The procedure, abridged: (§3)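 CIA Wistar rats dosed by gavage daily for 10 d from day 20 post first CII injection. Trunk blood serum stored at −70 °C. Right hind paw joint tissue homogenized at 200 mg/mL in PBS with 50 U/mL aprotinin, then centrifuged at 3000 rpm for 20 min at 4 °C. IL-1β and TNF-α quantified by ELISA kits in serum and supernatant. n = 10; one-way ANOVA with SNK.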

Data set [4] has as its system Rattus norvegicus. Nature of the data set: Antiarthritic activity in Wistar rat type-2 collagen-induced arthritis model assessed as reduction in bone erosion at 0.6 to 15 mg/kg, ig via gavage administered 10 consecutive days starting from day 20 post type-2 collagen injection by X-ray method. It is filed as functional, organism-based. Put shortly: (§4)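 CIA in male Wistar rats (chicken CII emulsion, two intradermal injections 7 d apart); daily gavage for 10 d from day 20. After treatment, hind limbs X-rayed. Left hind paw joints fixed in 10% formalin, decalcified in 10% EDTA for 28 d at 4 °C, paraffin-embedded, sectioned at 5 μm, H&E-stained and examined by light microscopy at 100×.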

Data set [5] deals with Rattus norvegicus. Nature of the data set: Antiarthritic activity in Lewis rat Freund's adjuvant-induced arthritis model assessed as change in thymus weight at 0.6 to 15 mg/kg, ig administered through gavage pretreated for 1 hr followed by adjuvant challenge subsequent treatment for 9 days measured alternate days up to 24 days post dose. It is filed as functional, organism-based. Put shortly:
(§5)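 Female Lewis rats (8 weeks old, 120−140 g) given a single intradermal injection of 0.1 mL CFA (10 mg heat-killed M. tuberculosis per 1 mL paraffin oil) into the right hind paw. Oral gavage in sterile saline 1 h before induction, then daily for the next 9 d. Sacrifice by exsanguination under deep anesthesia 24 d after adjuvant. Spleen, liver and thymus weighed and corrected for body weight (g/100 g). n = 10; one-way ANOVA with Student−Newman−Keuls.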

Data set [6] in a line: Toxicity in ig dosed Wistar rat measured 30 mins after administration via gavage at 4 h intervals during first 24 hrs and twice a day thereafter over the next 13 days. The data set is classed as organism-based. As to conditions: in vivo, po. The procedure, abridged: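 OECD 425 up-and-down procedure in ten 7-week-old male Wistar rats, fasted overnight. Single gavage dose at 10 mL/kg, starting at 300 mg/kg with a progression factor of 1/0.75. Survival checked at 30 min, every 4 h for 24 h, then twice daily for 13 d. LD50 reported with a 95% confidence interval.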

For data set [7], the system named is Rattus norvegicus. In words: Antiarthritic activity in Wistar rat type-2 collagen-induced arthritis model assessed as reduction in TNF-alpha mRNA expression at 15 mg/kg, ig via gavage administered 10 consecutive days starting from day 20 post type-2 collagen injection by qPCR analysis. The data set is classed as functional, organism-based. The procedure, abridged:
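Male Wistar rats (7 weeks old) given chicken CII (2 mg/mL in 0.1 M acetic acid) emulsified 1:1 in BCG/IFA adjuvant, two intradermal 0.3 mL injections 7 d apart. Gavage in saline daily for 10 d from day 20. Total RNA from ankle synovial tissue homogenate, reverse transcribed, qPCR in triplicate. Fold change vs blank control by 2−ΔΔCt.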

In data set [8] the test system is Rattus norvegicus. Nature of the data set: Antiarthritic activity in Wistar rat type-2 collagen-induced arthritis model assessed as reduction in bone degradation at 0.6 to 15 mg/kg, ig via gavage administered 10 consecutive days starting from day 20 post type-2 collagen injection by X-ray method. The data set is classed as functional, organism-based. The procedure, abridged: as §4

For data set [9], the system named is Rattus norvegicus. Nature of the data set: Antiarthritic activity in ig dosed Lewis rat Freund's adjuvant-induced arthritis model assessed as reduction in mechanical allodynia in ipsilateral hind paw administered through gavage pretreated for 1 hr followed by adjuvant challenge and subsequent treatment for 9 days measured alternate days up to 24 days post dose. It is filed as functional, organism-based. Put shortly:
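Lewis rats with CFA-induced arthritis (0.1 mL intradermal, right hind paw), gavaged 1 h before induction and daily for 9 d. Mechanical withdrawal threshold measured 1 h after dosing. Rats habituated 30 min in individual cubicles; von Frey filament applied upward to the centre of each hind paw until withdrawal, maximum 55 g. Repeated twice at 10 min intervals; ipsilateral and contralateral paws recorded separately. n = 10; two-way ANOVA.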

In data set [10] the test system is Rattus norvegicus. Nature of the data set: Antiarthritic activity in Wistar rat type-2 collagen-induced arthritis model assessed as reduction in serum anti-type-2 collagen IgG level at 3 mg/kg, ig via gavage administered 10 consecutive days starting from day 20 post type-2 collagen injection by ELISA method. The data set is classed as functional, organism-based. Put shortly:
as §2

The subject of data set [11] is Rattus norvegicus. Nature of the data set: Antiarthritic activity in Lewis rat Freund's adjuvant-induced arthritis model assessed as reduction in arthritis index score at 3 mg/kg, ig administered through gavage pretreated for 1 hr followed by adjuvant challenge subsequent treatment for 9 days measured alternate days up to 24 days post dose. It is filed as functional, organism-based. Put shortly:
as §1

Data set [12] deals with Rattus norvegicus. Nature of the data set: Antiarthritic activity in Wistar rat type-2 collagen-induced arthritis model assessed as reduction in serum IL-1beta level at 3 to 15 mg/kg, ig via gavage administered 10 consecutive days starting from day 20 post type-2 collagen injection by ELISA method. It is filed as functional, organism-based. Put shortly: as §3
Data set [13] relates to Rattus norvegicus. Nature of the data set: Antiarthritic activity in Wistar rat type-2 collagen-induced arthritis model assessed as reduction in serum anti-type-2 collagen IgG level at 15 mg/kg, ig via gavage administered 10 consecutive days starting from day 20 post type-2 collagen injection by ELISA method. It is filed as functional, organism-based. Put shortly: as §2

The subject of data set [14] is Rattus norvegicus. Nature of the data set: Antiarthritic activity in Lewis rat Freund's adjuvant-induced arthritis model assessed as change in spleen weight at 0.6 to 15 mg/kg, ig administered through gavage pretreated for 1 hr followed by adjuvant challenge subsequent treatment for 9 days measured alternate days up to 24 days post dose. It is filed as functional, organism-based. Put shortly: as §5

Data set [15] has as its system Rattus norvegicus. Nature of the data set: Antiarthritic activity in Wistar rat type-2 collagen-induced arthritis model assessed as reduction in joint tissue TNF-alpha level at 15 mg/kg, ig via gavage administered 10 consecutive days starting from day 20 post type-2 collagen injection by ELISA method. It is filed as functional, organism-based. The procedure, abridged:
as §3

The test system of data set [16] is Rattus norvegicus. Nature of the data set: Antiarthritic activity in Wistar rat type-2 collagen-induced arthritis model assessed as reduction in mechanical allodynia administered as ig via gavage for 10 consecutive days starting from day 20 post type-2 collagen injection. The data set is classed as functional. The procedure, abridged: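 Male Wistar rats (7 weeks old) immunized with chicken CII in CFA/IFA, two intradermal 0.3 mL injections 7 d apart. Oral gavage in saline for 10 consecutive days starting day 20. Evaluation at baseline, predosing, and on alternate days thereafter: arthritis score; plethysmometer volume averaged over both hind paws; von Frey threshold 1 h post-dose (max 55 g, two repeats 10 min apart). n = 10.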

Take `C=C[C@@]12CN(C)[C@H]3C[C@]14C(=Nc1ccccc14)[C@H]1C[C@@H]2[C@@H]3CO1`: the outcome with Rattus norvegicus [1], in the data set on Rattus norvegicus [3], in the data set with Rattus norvegicus [4], with Rattus norvegicus [5], with Rattus norvegicus [7] and in the data set with Rattus norvegicus [8] was Active. Further, the outcome in the data set with Rattus norvegicus [10], with Rattus norvegicus [11], in the data set with Rattus norvegicus [12], with Rattus norvegicus [13] and in the data set on Rattus norvegicus [15] was Active. Besides, the outcome with Rattus norvegicus [2] and in the data set with Rattus norvegicus [14] was inactive. The compound also had an LD50 at 14 days in data set [6] of 300 mg/kg. The Activity result with Rattus norvegicus [9] and in the data set on Rattus norvegicus [16] was “Dose-dependent effect” each time.
